# Hits are enriched below; roughly 1.7% of the tested compounds scored in any of these assays.
# EBNA-1 inh: blocks EBNA-1 binding to DNA | EBNA-1 DNA binding, fluorescence polarization | inhibition, % at 14.8 µM | actives 0.34% (n = 300,000) | AID 1950; in the data active means inhibition above about 28%
# ZTA counter: blocks Epstein-Barr virus ZTA, an EBNA-1 counter-screen | inhibition, % at 11 µM | actives 0.15% (n = 320,000) | AID 2234 | ZTA-DNA binding, fluorescence polarization | P03206; in the data active means inhibition above about 33%
# PP5 inh: inhibitors of human protein phosphatase 5 (PP5); AID 1987; purified PP5c, OMFP substrate fluorescence; inhibition, % at 6.7 µM; P53041; actives 0.18% (n = 320,000);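 active means inhibition above the campaign's mean inhibition across all tested compounds plus 3 SD, cut at about 9.5% in these data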
# Target sequence (P53041 whole entry, looked up): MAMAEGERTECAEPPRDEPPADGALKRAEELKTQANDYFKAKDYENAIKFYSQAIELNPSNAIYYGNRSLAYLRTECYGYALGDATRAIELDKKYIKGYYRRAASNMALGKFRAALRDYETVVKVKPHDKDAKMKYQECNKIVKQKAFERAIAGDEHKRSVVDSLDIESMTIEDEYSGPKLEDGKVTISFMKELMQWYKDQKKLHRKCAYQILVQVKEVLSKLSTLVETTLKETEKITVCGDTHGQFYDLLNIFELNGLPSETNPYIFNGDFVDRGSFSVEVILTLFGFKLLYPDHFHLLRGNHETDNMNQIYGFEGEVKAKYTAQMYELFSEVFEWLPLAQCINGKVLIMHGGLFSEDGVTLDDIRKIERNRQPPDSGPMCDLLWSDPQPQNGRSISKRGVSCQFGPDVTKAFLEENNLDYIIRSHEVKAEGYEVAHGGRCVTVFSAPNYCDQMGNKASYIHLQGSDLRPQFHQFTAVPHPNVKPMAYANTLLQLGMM
# PP1 counter: counter-screen for PP5 inhibitors: inhibitors of human PP1-alpha | P62136 | purified PP1alpha, OMFP fluorescence | inhibition, % at 6.7 µM | actives 0.9% (n = 320,000) | AID 2235;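 active means inhibition above the mean inhibition of all tested compounds plus 3 SD, computed separately for each screening campaign, cut at about 15% in these data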
# core dimer inh: blocks dimerization of HCV core protein; TR-FRET GST/Flag-core106 dimerization, 1536-well; inhibition, % at 5 µM; actives 0.33% (n = 300,000); AID 1899;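 active means inhibition above the mean of all tested compounds plus 3 SD, set per screening campaign, cut at about 45% in these data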
#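 System: GST/Flag-tagged HCV core106 proteins. Incubation: compound-protein-antibody incubation 4 h at 22.5 °C. Technique: HTRF with 340 nm excitation, 617/671 nm emission. Medium: KF-containing HEPES buffer, pH 7.45, DTT, CHAPS, BSA. Read-out: inhibition (%) from 671 over 617 nm ratio. Also added: Eu(K)-anti-GST 90 ng/mL plus XL665-anti-Flag 1 µg/mL.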
# Numbers stand for hits; i = inactive; nt = no result shown.
SMILES,EBNA-1 inh,ZTA counter,PP5 inh,PP1 counter,core dimer inh
Cc1cc(=O)oc2cc(OCC(=O)c3ccc4c(c3)NC(=O)CO4)ccc12,i,i,i,i,63
O=C(N/N=C/c1ccco1)c1cccc(N2CCCC2=O)c1,i,i,i,i,i
CCOC(=O)C1=C(C)Nc2nc(SCC(=O)OC)nn2C1c1cc(F)cc(F)c1 (stereo not given),i,i,i,i,i
COCCCn1cc(C(=O)c2cc(OC)ccc2OCC(=O)Nc2cc(C)on2)cc(C#N)c1=O,i,i,i,i,i
COc1cccc2sc(=NC(=O)CS(=O)(=O)c3ccc(Cl)cc3)n(C)c12,i,i,i,i,i
Cc1nnc(NC(=O)COc2ccc3c(C)cc(=O)oc3c2)s1,i,i,i,i,79
C(=C\c1ccco1)/c1ccc2ccccc2n1,i,i,i,i,53
CCc1ccc(NC(=S)Nc2ccc(S(=O)(=O)Nc3ncccn3)cc2)cc1,i,i,i,i,i
Cc1ccccc1C1C(C#N)=C2N=C(N)c3c(sc4c3CCCCC4)N2C2=C1C(=O)CC(C)(C)C2 (stereo not given),i,i,i,15,i
Cc1cc(-c2ccc(N=Nc3c(S(=O)(=O)O)cc4cc(S(=O)(=O)O)cc(N)c4c3O)c(C)c2)ccc1N=Nc1c(S(=O)(=O)O)cc2cc(S(=O)(=O)O)cc(N)c2c1O,69,181,18,76,i
CCc1ccc(CNC(=O)Cc2ccc(NC(=O)C3=C(C)OCCS3)cc2)cc1,i,i,i,i,i
Cc1cc(=O)oc2c3c(cc(OCC(=O)NC(Cc4ccc(Cl)cc4)C(=O)O)c12)OC(C)(C)CC3 (stereo not given),i,i,i,i,i
O=C(NNC(=O)c1cccc(-n2cccc2)c1)c1ccc(F)cc1,i,i,i,i,52
Cc1cc(=O)[nH]c(-c2cccnc2)n1,i,i,i,i,i
Cc1cc(N2C(=O)C(O)=C(C(=O)c3cc4ccccc4o3)C2c2cccc(Br)c2)no1 (stereo not given),i,i,i,37,i
O=C(NCC1CCCO1)C1CC(c2ccccc2Cl)=NO1 (stereo not given),i,i,i,i,i
CCCOc1cccc(C2C(C(=O)c3cc4ccccc4o3)=C(O)C(=O)N2c2cc(C)on2)c1 (stereo not given),i,i,i,26,i
COc1ccc(-c2nc3c(c(SCC(=O)Nc4cccc(O)c4)n2)Cc2c(CO)cnc(C)c2O3)cc1,i,i,i,i,71
O=C(COC(=O)c1cccc(S(=O)(=O)N2CCN(c3ccccc3)CC2)c1)NCc1ccco1,i,i,i,i,82
CCC(Sc1nc2ccsc2c(=O)n1Cc1ccc(C(=O)O)cc1)C(=O)Nc1ccc(C)c(Cl)c1 (stereo not given),i,i,i,17,i
O=C(Nc1nnc(-c2ccccc2Cl)o1)c1ccco1,i,i,i,i,i
COc1ccc(-c2cc(-c3ccccc3)c(C#N)c(SCC(=O)O)n2)cc1,i,i,i,i,i
CCC(C)NS(=O)(=O)c1ccc(NC(=O)C(Sc2ccccc2)c2ccccc2)cc1 (stereo not given),i,i,i,i,i
Cc1ccc(/C=C(\CCC(=O)O)c2nc3ccccc3s2)cc1[N+](=O)[O-],i,i,i,i,i
COCCCNC(=O)c1ccc2c(=O)n(Cc3ccc4c(c3)OCO4)c(=S)[nH]c2c1,i,i,i,17,i
SMILES,EBNA-1 inh,ZTA counter,PP5 inh,PP1 counter,core dimer inh
O=C(O)c1ccc(Cn2cc(/C=C\[N+](=O)[O-])c3ccccc32)o1,i,i,i,i,i
CCOC(=O)c1cc(NC(=O)Cc2ccc(S(=O)(=O)N3CCOCC3)s2)cc(C(=O)OCC)c1,i,i,i,i,i
O=C(O)c1ccccc1NC(=O)c1ccccc1Nc1ccccc1,i,i,i,17,i
O=C(OCC(=O)N1CCCCC1)c1cc(NS(=O)(=O)c2ccc(Cl)c([N+](=O)[O-])c2)ccc1O,i,i,i,i,i
N#CCC(=O)N1CCN(C=O)CC1,i,i,i,i,i
COc1cc(OC)cc(C(=O)NNC(=S)Nc2ccc(S(N)(=O)=O)cc2)c1,i,i,i,i,i
CN1CCN(C(=O)c2ccc3c(Cl)c4c(nc3c2)CCCC4)CC1,i,i,i,i,i
O=C(O)c1cc(Cl)c2c(c1)[C@@H]1C=CC[C@@H]1[C@H](c1ccc(S(=O)(=O)N3CCOCC3)cc1)N2,i,i,i,i,i
CN1C(=O)C(c2nnc(Nc3cccc4ccccc34)s2)C2CC1(C)Oc1ccccc12 (stereo not given),i,i,i,i,i
N#CCC(=O)Nc1ccc(C(=O)OCC(=O)c2ccc3c(c2)NC(=O)CO3)cc1,nt,i,i,16,nt
Cc1ccc(C(=O)N/C(=C\c2ccc([N+](=O)[O-])cc2)C(=O)NCCc2ccccc2)cc1,i,i,i,17,i
CSc1nc(C)c(C(=O)C[n+]2ccc(C)cc2)cc1C#N,i,i,i,i,i
CC(C)C(O)(C#CCN1CCCCCC1)c1ccccc1 (stereo not given),i,i,i,i,i
Cc1cc(C)c2c(c1)C1C=CCC1C(c1ccc(S(=O)(=O)N3CCOCC3)cc1)N2 (stereo not given),i,i,i,i,63
Nc1nc(SCc2ccc(Cl)cc2Cl)nc2nc3c(cc12)CCCC3,29,i,i,i,i
COc1ccc2c3c(cccc13)N(C)N=C2C,i,i,i,17,i
Cc1cccc(C(C)C)c1NC(=O)c1ccc(COc2ccc3c(C)cc(=O)oc3c2)cc1,i,i,i,17,i
CCc1ccc(Cc2cnc(NC(=O)C3=NCCN3)s2)cc1,i,i,i,17,i
CCOc1ccc(C2=Nn3c(nnc3-c3ccc(OC)cc3)SC2)cc1,i,i,i,i,i
Cc1ccc2nc(NC(=O)C3CCN(S(=O)(=O)c4cccc5nsnc45)CC3)sc2c1,i,i,i,i,i
N#C/C(=C\c1ccc(O)c(O)c1)C(=O)Nc1cccc2ncccc12,i,i,i,i,65
Cc1cccc(C(=O)N[C@H](C(=O)OCc2cc(=O)n3c(n2)sc2ccccc23)C(C)C)c1,i,i,i,i,49
CCCCOc1ccc(/C(N)=N/O)cc1,i,i,i,i,i
Cc1ccc(OCC(=O)N/N=C/C=C/c2ccco2)cc1,i,i,i,i,67
Cc1ccccc1NCC(=O)N/N=C/c1c(C)c(C(=O)c2ccc(Cl)cc2)n2ccccc12,i,i,i,i,i
SMILES,EBNA-1 inh,ZTA counter,PP5 inh,PP1 counter,core dimer inh
CC(C)N1CCN(S(=O)(=O)c2ccc3ccccc3c2)CC1,153,133,i,i,i
CCC(=O)NC(c1cccs1)c1ccc2cccnc2c1O (stereo not given),i,i,i,i,i
O=S(=O)(c1ccc2c(c1)C(=NO)c1cc(S(=O)(=O)N3CCCCC3)ccc1-2)N1CCCCC1,i,i,i,i,48
COc1ccc(-c2[nH]c(-c3ccc(Cl)cc3)nc2SCC(=O)Nc2nccs2)cc1,i,i,i,16,i
CCOc1ccc(-c2cc(C)n3nc(C(N)=O)cc3n2)cc1,i,i,i,i,50
COC(=O)c1ccc(CSc2ncnc3c2sc2nc(N4CCOCC4)c4c(c23)CCCC4)o1,i,i,i,i,66
